Measured values taken from ChEMBL document CHEMBL1275484, “Rifampin and rifaximin resistance in clinical isolates of Clostridium difficile” (Antimicrob Agents Chemother, 2008).
≈ marks a conversion by molar mass, not a printed value.

Key:
Format in all cases: functional
Clostridioides difficile [1] = test: Antimicrobial activity against Clostridium difficile isolate 40 by agar dilution method
Outline: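 CLSI reference agar dilution method for anaerobes, with endpoints read per guideline M11-A7. Rifaximin was dissolved in methanol, diluted in 0.1 M phosphate buffer (pH 7.4) with 0.45% SDS, and tested at 0.0009–256 μg/ml. Rifampin was dissolved in methanol, diluted in water, and tested at 0.00001–256 μg/ml. C. difficile ATCC […] served as control. Isolates were typed by HindIII REA.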

Clostridioides difficile [2] = test: Antimicrobial activity against Clostridium difficile isolate 75 by agar dilution method
Outline: (§1)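 CLSI reference agar dilution for anaerobes, with endpoints read per guideline M11-A7. Rifaximin was dissolved in methanol, diluted in 0.1 M phosphate buffer pH 7.4 with 0.45% SDS, and tested at 0.0009–256 μg/ml. Rifampin was dissolved in methanol, diluted in water, and tested at 0.00001–256 μg/ml. Control strain: C. difficile ATCC […]. Isolates were typed by HindIII REA.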

Clostridioides difficile [3] = test: Antimicrobial activity against Clostridium difficile isolate 79 by agar dilution method; outline: as §1
Clostridioides difficile [4] = test: Antimicrobial activity against Clostridium difficile isolate 8 by Etest
Outline: (§2)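 Rifampin MIC by Etest on brucella blood agar, run per the strip manufacturer's instructions, against clinical isolates typed by HindIII REA.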

Clostridioides difficile [5] = test: Antimicrobial activity against Clostridium difficile isolate 12 expressing RpoB H502N and R505K mutants by Etest
Outline: (§3)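 Rifampin Etest on clinical C. difficile isolates typed by HindIII REA, run per the strip manufacturer's instructions on brucella blood agar, with the MIC read from the strip.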

Clostridioides difficile [6] = test: Antimicrobial activity against rifaximin-resistant Clostridium difficile isolate 18 expressing RpoB R505K mutant by Etest; outline: as §3
Clostridioides difficile [7] = test: Antimicrobial activity against Clostridium difficile isolate 33 by Etest
Outline: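 Rifampin MIC by Etest strip on brucella blood agar, run per the strip maker's instructions. Isolates were HindIII REA-typed clinical C. difficile.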

Clostridioides difficile [8] = test: Antimicrobial activity against Clostridium difficile isolate 72 by Etest; outline: as §2
Clostridioides difficile [9] = test: Antimicrobial activity against Clostridium difficile isolate 75 by Etest; outline: as §2
Clostridioides difficile [10] = test: Antimicrobial activity against Clostridium difficile isolate 30 by agar dilution method
Outline: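 MIC by CLSI reference agar dilution for anaerobes, with endpoints read per M11-A7 and C. difficile […] as control. Rifaximin was dissolved in methanol, diluted in 0.1 M phosphate buffer pH 7.4 plus 0.45% SDS, and tested at 0.0009–256 μg/ml. Rifampin was dissolved in methanol, diluted in water, and tested at 0.00001–256 μg/ml.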

## CO[C@H]1/C=C/O[C@@]2(C)Oc3c(C)c(O)c4c(O)c(c(/C=N/N5CCN(C)CC5)c(O)c4c3C2=O)NC(=O)/C(C)=C\C=C\[C@H](C)[C@H](O)[C@@H](C)[C@@H](O)[C@@H](C)[C@H](OC(C)=O)[C@@H]1C [RIFAMPIN]
Clostridioides difficile [1]
  MIC: 0.9 ng/mL (≈ 1.09 nM)
Clostridioides difficile [2]
  MIC: 0.06 ng/mL (≈ 0.0729 nM)
Clostridioides difficile [3]
  MIC: 0.06 ng/mL (≈ 0.0729 nM)
Clostridioides difficile [4]
  MIC: < 2 ng/mL
Clostridioides difficile [5]
  MIC: > 32000 ng/mL
Clostridioides difficile [6]
  MIC: > 32000 ng/mL
Clostridioides difficile [7]
  MIC: < 2 ng/mL
Clostridioides difficile [8]
  MIC: < 2 ng/mL
Clostridioides difficile [9]
  MIC: < 2 ng/mL
Clostridioides difficile [10]
  MIC: 0.9 ng/mL (≈ 1.09 nM)
